These results are taken from PMC6457116 (ACS chemical biology, 2018).

SMILES strings stand for the structures.

The subject of the series is IMR-90 human lung fibroblasts. Kind of series: Mammalian cell viability, Cell Titer Glo. The format is cell-based. Particulars: 1 μg mL^−1 doxorubicin. The procedure, abridged:
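IMR-90 fibroblasts from ATCC, grown in EMEM with 10% FBS and Pen-Strep at 37 °C, 5% CO2, split 1:3 at confluence. Seeded 20,000 cells/well and left overnight to adhere. Then treated 24 h or 48 h with 50 μM test compound (0.5% DMSO), 0.5% DMSO, 10% DMSO or doxorubicin hydrochloride (given as 1 μg mL−1 and 1.7 μM). CellTiter-Glo ATP luminescence, no-cell background. Percent death versus 0.5% DMSO.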
(In general: In ATP-based viability assays light output follows the ATP content of the culture.)

With `COc1cccc2c1C(=O)c1c(O)c3c(c(O)c1C2=O)C[C@@](O)(C(=O)CO)C[C@@H]3O[C@H]1C[C@H](N)[C@H](O)[C@H](C)O1` [doxorubicin], the cells dead (24 h) amounted to 50%. The “cell death (in words)” value (48 h) is “near complete cell death”.
